Experimental data as given in ChEMBL document CHEMBL5724801, “EUbOPEN Chemogenomics Library - Multiplex” (2024).
Values joined by “and” are separate entries in the source; they are usually repeats but may differ in a detail not shown here. Equal values may be shown once.

Assays:
[1] = tested on: HEK-293T; assay: Multiplex assay against HEK293T; assay type: toxicity, cell-based; conditions: human
Procedure, shortened: (§1)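 Imaging took place on a CQ1 microscope at 37°C and 5% CO2 once compound had been added to live cells stained at seeding with Hoechst33342, BioTracker Green Microtubule Cytoskeleton Dye, MitoTracker Red and Annexin V Alexa Fluor 680. CellPathfinder machine-learning gating classed cells as Hoechst high-intensity objects or normal cells, classed normal cells as having healthy, pyknosed or fragmented nuclei, and classed pyknosed cells as mitotic or apoptotic. Tubulin, mitochondrial-mass and membrane-permeability phenotypes are per cents of the healthy-nucleus cells.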

[2] = tested on: U2OS; assay: Multiplex assay against U2OS; assay type: toxicity, cell-based; conditions: human; procedure, shortened: as §1
[3] = 24 h, 10 µM, compound concentration 10 uM
[4] = 48 h, 1 µM, compound concentration 1 uM
[5] = 48 h, 10 µM, compound concentration 10 uM
[6] = 12 h, 1 µM, compound concentration 1 uM
[7] = 12 h, 10 µM, compound concentration 10 uM
[8] = 24 h, 1 µM, compound concentration 1 uM

SMILES: Cc1cccc(NC(=O)CN2CCC(c3ccccn3)CC2)c1.Cl.Cl
- Population Fragmented Nuclei (%) [1, 3]: 8% and 11%
- Population Healthy Nuclei (%) [1, 3]: 74% and 75%
- Population Hoechst High Intensity Objects (%) [1, 3]: 7%
- Population Membrane Permeable-Phenotype (%) [1, 3]: 0%
- Population Mitochondria Different-Phenotype (%) [1, 3]: 60% and 64%
- Population Mitotic Cells (%) [1, 3]: 40% and 50%
- Population Normal (%) [1, 3]: 92%
- Population Pyknosed Nuclei (%) [1, 3]: 17% and 13%
- Population Tubulin-Different-Phenotype (%) [1, 3]: 38% and 26%
- Total Cell Count [1, 3]: 350 and 348
- Population Apoptotic (%) [1, 4]: 30% and 46%
- Population Fragmented Nuclei (%) [1, 4]: 13% and 8%
- Population Healthy Nuclei (%) [1, 4]: 76% and 83%
- Population Hoechst High Intensity Objects (%) [1, 4]: 2% and 4%
- Population Membrane Permeable-Phenotype (%) [1, 4]: 0%
- Population Mitochondria Different-Phenotype (%) [1, 4]: 25% and 24%
- Population Mitotic Cells (%) [1, 4]: 69% and 53%
- Population Normal (%) [1, 4]: 97% and 95%
- Population Pyknosed Nuclei (%) [1, 4]: 9% and 8%
- Population Tubulin-Different-Phenotype (%) [1, 4]: 21% and 13%
- Total Cell Count [1, 4]: 688 and 524
- Population Apoptotic (%) [1, 5]: 46% and 48%
- Population Fragmented Nuclei (%) [1, 5]: 13% and 16%
- Population Healthy Nuclei (%) [1, 5]: 75% and 76%
- Population Hoechst High Intensity Objects (%) [1, 5]: 4% and 2%
- Population Membrane Permeable-Phenotype (%) [1, 5]: 0%
- Population Mitochondria Different-Phenotype (%) [1, 5]: 45% and 37%
- Population Mitotic Cells (%) [1, 5]: 53% and 51%
- Population Normal (%) [1, 5]: 95% and 97%
- Population Pyknosed Nuclei (%) [1, 5]: 10% and 7%
- Population Tubulin-Different-Phenotype (%) [1, 5]: 26% and 20%
- Total Cell Count [1, 5]: 515 and 544
- Population Apoptotic (%) [2, 6]: 90% and 57%
- Population Fragmented Nuclei (%) [2, 6]: 27% and 17%
- Population Healthy Nuclei (%) [2, 6]: 67% and 76%
- Population Hoechst High Intensity Objects (%) [2, 6]: 1% and 0%
- Population Membrane Permeable-Phenotype (%) [2, 6]: 5% and 4%
- Population Mitochondria Different-Phenotype (%) [2, 6]: 2%
- Population Normal (%) [2, 6]: 98% and 99%
- Population Pyknosed Nuclei (%) [2, 6]: 5% and 6%
- Population Tubulin-Different-Phenotype (%) [2, 6]: 3%
- Total Cell Count [2, 6]: 208 and 111
- Population Apoptotic (%) [2, 7]: 72% and 66%
- Population Fragmented Nuclei (%) [2, 7]: 34% and 21%
- Population Healthy Nuclei (%) [2, 7]: 55% and 70%
- Population Hoechst High Intensity Objects (%) [2, 7]: 2% and 1%
- Population Membrane Permeable-Phenotype (%) [2, 7]: 8% and 12%
- Population Mitochondria Different-Phenotype (%) [2, 7]: 6% and 7%
- Population Mitotic Cells (%) [2, 7]: 27% and 33%
- Population Normal (%) [2, 7]: 97% and 98%
- Population Pyknosed Nuclei (%) [2, 7]: 10% and 8%
- Population Tubulin-Different-Phenotype (%) [2, 7]: 3% and 9%
- Total Cell Count [2, 7]: 216 and 111
- Population Apoptotic (%) [2, 8]: 76% and 73%
- Population Fragmented Nuclei (%) [2, 8]: 22% and 21%
- Population Healthy Nuclei (%) [2, 8]: 70% and 67%
- Population Hoechst High Intensity Objects (%) [2, 8]: 3% and 0%
- Population Membrane Permeable-Phenotype (%) [2, 8]: 5% and 7%
- Population Mitochondria Different-Phenotype (%) [2, 8]: 3% and 4%
- Population Mitotic Cells (%) [2, 8]: 23% and 26%
- Population Normal (%) [2, 8]: 96% and 99%
- Population Pyknosed Nuclei (%) [2, 8]: 7% and 11%
- Population Tubulin-Different-Phenotype (%) [2, 8]: 3% and 5%
- Total Cell Count [2, 8]: 249 and 135
- Population Apoptotic (%) [2, 3]: 85% and 75%
- Population Fragmented Nuclei (%) [2, 3]: 32% and 20%
- Population Healthy Nuclei (%) [2, 3]: 55% and 73%
- Population Hoechst High Intensity Objects (%) [2, 3]: 3% and 2%
- Population Membrane Permeable-Phenotype (%) [2, 3]: 6% and 17%
- Population Mitochondria Different-Phenotype (%) [2, 3]: 3% and 5%
- Population Mitotic Cells (%) [2, 3]: 14% and 25%
- Population Normal (%) [2, 3]: 96% and 97%
- Population Pyknosed Nuclei (%) [2, 3]: 11% and 6%
- Population Tubulin-Different-Phenotype (%) [2, 3]: 2% and 10%
- Total Cell Count [2, 3]: 243 and 131
- Population Apoptotic (%) [2, 4]: 82% and 94%
- Population Fragmented Nuclei (%) [2, 4]: 18% and 17%
- Population Healthy Nuclei (%) [2, 4]: 72%
- Population Hoechst High Intensity Objects (%) [2, 4]: 2% and 3%
- Population Membrane Permeable-Phenotype (%) [2, 4]: 6% and 2%
- Population Mitochondria Different-Phenotype (%) [2, 4]: 3%
- Population Normal (%) [2, 4]: 97% and 96%
- Population Pyknosed Nuclei (%) [2, 4]: 8% and 10%
- Population Tubulin-Different-Phenotype (%) [2, 4]: 3% and 2%
- Total Cell Count [2, 4]: 341 and 182
- Population Apoptotic (%) [2, 5]: 96% and 83%
- Population Fragmented Nuclei (%) [2, 5]: 29% and 19%
- Population Healthy Nuclei (%) [2, 5]: 60% and 74%
- Population Hoechst High Intensity Objects (%) [2, 5]: 3%
- Population Membrane Permeable-Phenotype (%) [2, 5]: 6% and 10%
- Population Mitochondria Different-Phenotype (%) [2, 5]: 6% and 4%
- Population Normal (%) [2, 5]: 96%
- Population Pyknosed Nuclei (%) [2, 5]: 9% and 6%
- Population Tubulin-Different-Phenotype (%) [2, 5]: 3% and 4%
- Total Cell Count [2, 5]: 303 and 198
